Several values for one entry are separate records, joined by “and”; a condition that tells them apart may be missing. Equal entries are not always repeated.
Key:
Format in all cases: toxicity, cell-based
U2OS = assay: Multiplex assay against U2OS; settings: human
Summary of the method: (§1)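 Live cells were stained at seeding with Hoechst33342, BioTracker Green Microtubule Cytoskeleton Dye, MitoTracker Red and Annexin V Alexa Fluor 680. Following compound addition, they were imaged on a CQ1 microscope at 37°C and 5% CO2 and gated by CellPathfinder machine learning into Hoechst high-intensity objects or normal cells, with normal cells split into healthy, pyknosed or fragmented nuclei and pyknosed cells into mitotic or apoptotic. Tubulin, mitochondrial-mass and membrane-permeability phenotypes are per cents of healthy-nucleus cells.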

Fibroblast = assay: Multiplex assay against human fibroblast; summary of the method: as §1
HEK-293T = assay: Multiplex assay against HEK293T; settings: human; summary of the method: as §1
[1] = 12 h, 1 µM, compound concentration 1 uM
[2] = 12 h, 10 µM, compound concentration 10 uM
[3] = 24 h, 1 µM, compound concentration 1 uM
[4] = 24 h, 10 µM, compound concentration 10 uM
[5] = 48 h, 1 µM, compound concentration 1 uM
[6] = 48 h, 10 µM, compound concentration 10 uM

## CCC(=N\O)/C(C)=C/c1ccc(F)cc1 [A-079]
U2OS; [1]
  Population Apoptotic (%): 48.57% and 40.91%
  Population Fragmented Nuclei (%): 1.07% and 0%
  Population Healthy Nuclei (%): 91.47% and 83.94%
  Population Hoechst High Intensity Objects (%): 0%
  Population Membrane Permeable-Phenotype (%): 0.47% and 1.74%
  Population Mitochondria Different-Phenotype (%): 0% and 11.3%
  Population Mitotic Cells (%): 51.43% and 59.09%
  Population Normal (%): 100%
  Population Pyknosed Nuclei (%): 7.46% and 16.06%
  Population Tubulin-Different-Phenotype (%): 0.47% and 1.74%
U2OS; [2]
  Population Apoptotic (%): 36.67% and 36.84%
  Population Fragmented Nuclei (%): 3.39% and 2.96%
  Population Healthy Nuclei (%): 88.14% and 82.96%
  Population Hoechst High Intensity Objects (%): 0%
  Population Membrane Permeable-Phenotype (%): 1.6% and 0.89%
  Population Mitochondria Different-Phenotype (%): 0% and 4.46%
  Population Mitotic Cells (%): 63.33% and 63.16%
  Population Normal (%): 100%
  Population Pyknosed Nuclei (%): 8.47% and 14.07%
  Population Tubulin-Different-Phenotype (%): 0.64% and 0.89%
  Total Cell Count: 354 and 135
U2OS; [3]
  Population Apoptotic (%): 36.36% and 42.86%
  Population Fragmented Nuclei (%): 0.47% and 0.53%
  Population Healthy Nuclei (%): 90.89% and 88.24%
  Population Hoechst High Intensity Objects (%): 0%
  Population Membrane Permeable-Phenotype (%): 0.86% and 1.82%
  Population Mitochondria Different-Phenotype (%): 0% and 3.03%
  Population Mitotic Cells (%): 63.64% and 57.14%
  Population Normal (%): 100%
  Population Pyknosed Nuclei (%): 8.63% and 11.23%
  Population Tubulin-Different-Phenotype (%): 0.17% and 0.61%
U2OS; [4]
  Population Apoptotic (%): 43.18% and 38.1%
  Population Fragmented Nuclei (%): 2.04% and 1.9%
  Population Healthy Nuclei (%): 88.96% and 84.81%
  Population Hoechst High Intensity Objects (%): 0%
  Population Membrane Permeable-Phenotype (%): 0.46% and 2.99%
  Population Mitochondria Different-Phenotype (%): 0% and 8.21%
  Population Mitotic Cells (%): 56.82% and 61.9%
  Population Normal (%): 100%
  Population Pyknosed Nuclei (%): 9% and 13.29%
  Population Tubulin-Different-Phenotype (%): 0.23% and 0.75%
U2OS; [5]
  Population Apoptotic (%): 43.75% and 67.74%
  Population Fragmented Nuclei (%): 3.57% and 1.19%
  Population Healthy Nuclei (%): 86.9% and 89.55%
  Population Hoechst High Intensity Objects (%): 0%
  Population Membrane Permeable-Phenotype (%): 0.29% and 1.67%
  Population Mitochondria Different-Phenotype (%): 0.1% and 3%
  Population Mitotic Cells (%): 56.25% and 32.26%
  Population Normal (%): 100%
  Population Pyknosed Nuclei (%): 9.52% and 9.25%
  Population Tubulin-Different-Phenotype (%): 0.2% and 1%
U2OS; [6]
  Population Apoptotic (%): 34.57% and 41.18%
  Population Fragmented Nuclei (%): 3.23% and 2.2%
  Population Healthy Nuclei (%): 88.86% and 85.35%
  Population Hoechst High Intensity Objects (%): 0%
  Population Membrane Permeable-Phenotype (%): 0.55% and 1.72%
  Population Mitochondria Different-Phenotype (%): 0.11% and 5.58%
  Population Mitotic Cells (%): 65.43% and 58.82%
  Population Normal (%): 100%
  Population Pyknosed Nuclei (%): 7.92% and 12.45%
  Population Tubulin-Different-Phenotype (%): 0.33% and 0%
Fibroblast; [1]
  Population Apoptotic (%): 15.91% and 23.08%
  Population Fragmented Nuclei (%): 8.18% and 2.86%
  Population Healthy Nuclei (%): 71.82% and 82.29%
  Population Hoechst High Intensity Objects (%): 0%
  Population Membrane Permeable-Phenotype (%): 3.16% and 4.86%
  Population Mitochondria Different-Phenotype (%): 3.16% and 9.72%
  Population Mitotic Cells (%): 84.09% and 76.92%
  Population Normal (%): 100%
  Population Pyknosed Nuclei (%): 20% and 14.86%
  Population Tubulin-Different-Phenotype (%): 10.13% and 14.58%
  Total Cell Count: 220 and 175
Fibroblast; [2]
  Population Apoptotic (%): 11.32% and 27.78%
  Population Fragmented Nuclei (%): 6.99% and 5.71%
  Population Healthy Nuclei (%): 64.52% and 81.43%
  Population Hoechst High Intensity Objects (%): 0%
  Population Membrane Permeable-Phenotype (%): 5.83% and 7.02%
  Population Mitochondria Different-Phenotype (%): 5% and 9.65%
  Population Mitotic Cells (%): 88.68% and 72.22%
  Population Normal (%): 100%
  Population Pyknosed Nuclei (%): 28.49% and 12.86%
  Population Tubulin-Different-Phenotype (%): 13.33% and 21.93%
  Total Cell Count: 186 and 140
Fibroblast; [3]
  Population Apoptotic (%): 15.15% and 10.53%
  Population Fragmented Nuclei (%): 10% and 1.7%
  Population Healthy Nuclei (%): 75.65% and 87.5%
  Population Hoechst High Intensity Objects (%): 0%
  Population Membrane Permeable-Phenotype (%): 2.3% and 3.25%
  Population Mitochondria Different-Phenotype (%): 2.87% and 6.49%
  Population Mitotic Cells (%): 84.85% and 89.47%
  Population Normal (%): 100%
  Population Pyknosed Nuclei (%): 14.35% and 10.8%
  Population Tubulin-Different-Phenotype (%): 10.92% and 9.74%
  Total Cell Count: 230 and 176
Fibroblast; [4]
  Population Apoptotic (%): 17.14% and 20.83%
  Population Fragmented Nuclei (%): 8.85% and 6.62%
  Population Healthy Nuclei (%): 72.92% and 77.48%
  Population Hoechst High Intensity Objects (%): 0%
  Population Membrane Permeable-Phenotype (%): 10.71% and 3.42%
  Population Mitochondria Different-Phenotype (%): 7.86% and 4.27%
  Population Mitotic Cells (%): 82.86% and 79.17%
  Population Normal (%): 100%
  Population Pyknosed Nuclei (%): 18.23% and 15.89%
  Population Tubulin-Different-Phenotype (%): 19.29% and 19.66%
  Total Cell Count: 192 and 151
Fibroblast; [5]
  Population Apoptotic (%): 46.15% and 36.36%
  Population Fragmented Nuclei (%): 10.24% and 4.69%
  Population Healthy Nuclei (%): 84.65% and 89.58%
  Population Hoechst High Intensity Objects (%): 0%
  Population Membrane Permeable-Phenotype (%): 0.47% and 4.65%
  Population Mitotic Cells (%): 53.85% and 63.64%
  Population Normal (%): 100%
  Population Pyknosed Nuclei (%): 5.12% and 5.73%
  Total Cell Count: 254 and 192
Fibroblast; [6]
  Population Apoptotic (%): 20% and 36.36%
  Population Fragmented Nuclei (%): 12.33% and 5.62%
  Population Healthy Nuclei (%): 80.82% and 87.5%
  Population Hoechst High Intensity Objects (%): 0%
  Population Membrane Permeable-Phenotype (%): 1.69% and 6.43%
  Population Mitotic Cells (%): 80% and 63.64%
  Population Normal (%): 100%
  Population Pyknosed Nuclei (%): 6.85% and 6.88%
  Population Tubulin-Different-Phenotype (%): 6.78% and 17.86%
  Total Cell Count: 219 and 160
HEK-293T; [1]
  Population Apoptotic (%): 11.21% and 9.93%
  Population Fragmented Nuclei (%): 3.75% and 3.83%
  Population Hoechst High Intensity Objects (%): 0%
  Population Membrane Permeable-Phenotype (%): 0% and 2.86%
  Population Mitochondria Different-Phenotype (%): 29.63% and 22.86%
  Population Mitotic Cells (%): 88.79% and 90.07%
  Population Normal (%): 100%
  Population Pyknosed Nuclei (%): 31.1% and 77.05%
  Total Cell Count: 373 and 183
HEK-293T; [2]
  Population Apoptotic (%): 7.79% and 9.52%
  Population Fragmented Nuclei (%): 0.57% and 1.59%
  Population Hoechst High Intensity Objects (%): 0.28% and 0.79%
  Population Membrane Permeable-Phenotype (%): 0.51% and 0%
  Population Mitotic Cells (%): 92.21% and 90.48%
  Population Normal (%): 99.72% and 99.21%
  Population Pyknosed Nuclei (%): 43.87% and 83.33%
  Total Cell Count: 352 and 127
HEK-293T; [3]
  Population Apoptotic (%): 14.77% and 10.19%
  Population Fragmented Nuclei (%): 4.65% and 2.11%
  Population Healthy Nuclei (%): 80.21% and 41.05%
  Population Hoechst High Intensity Objects (%): 0%
  Population Membrane Permeable-Phenotype (%): 1.72% and 1.28%
  Population Mitochondria Different-Phenotype (%): 15.02% and 6.41%
  Population Mitotic Cells (%): 85.23% and 89.81%
  Population Normal (%): 100%
  Population Tubulin-Different-Phenotype (%): 7.73% and 3.85%
HEK-293T; [4]
  Population Apoptotic (%): 13.24% and 15.38%
  Population Fragmented Nuclei (%): 1.47% and 1.14%
  Population Healthy Nuclei (%): 73.48% and 39.77%
  Population Hoechst High Intensity Objects (%): 0.18% and 0.56%
  Population Membrane Permeable-Phenotype (%): 0.75% and 0%
  Population Mitochondria Different-Phenotype (%): 16.04% and 8.57%
  Population Mitotic Cells (%): 86.76% and 84.62%
  Population Normal (%): 99.82% and 99.44%
  Population Pyknosed Nuclei (%): 25.05% and 59.09%
HEK-293T; [5]
  Population Apoptotic (%): 8.9% and 17.46%
  Population Fragmented Nuclei (%): 5.91% and 2.96%
  Population Healthy Nuclei (%): 84.62% and 78.4%
  Population Hoechst High Intensity Objects (%): 0% and 0.29%
  Population Membrane Permeable-Phenotype (%): 6.52% and 3.4%
  Population Mitochondria Different-Phenotype (%): 8.82% and 9.06%
  Population Mitotic Cells (%): 91.1% and 82.54%
  Population Normal (%): 100% and 99.71%
  Population Pyknosed Nuclei (%): 9.47% and 18.64%
HEK-293T; [6]
  Population Apoptotic (%): 8.2% and 20.78%
  Population Fragmented Nuclei (%): 3.08% and 0.64%
  Population Healthy Nuclei (%): 85.54% and 50%
  Population Hoechst High Intensity Objects (%): 0% and 0.64%
  Population Membrane Permeable-Phenotype (%): 3.82% and 1.28%
  Population Mitochondria Different-Phenotype (%): 18.43% and 25.64%
  Population Mitotic Cells (%): 91.8% and 79.22%
  Population Normal (%): 100% and 99.36%

From ChEMBL document CHEMBL5724801, “EUbOPEN Chemogenomics Library - Multiplex” (2024)
